Test results as given in ChEMBL document CHEMBL5230170, “Pyridine based dual binding site aromatase (CYP19A1) inhibitors” (RSC Med Chem, 2023).
Calls of active or inactive are those of the source. No cut-off for these calls is given here.

Columns and labels:
MCF7 = experiment: Cytotoxicity against human MCF7 cells assessed as reduction in cell growth at 1 uM incubated for 48 hrs by BrdU cell proliferation assay; type: functional, cell-based
Procedure, shortened: (§1)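 48 h exposure to 1 μM, with DMSO vehicle (≤0.01%) and doxorubicin (1 μM) controls, then BrdU added for 2 h at 37 °C before fixation, DNA denaturation and colorimetric immunoassay of BrdU incorporation. Plating was 8 × 10^3 cells/well for MCF-10A and 5 × 10^3 cells/well for MDA-MB-231. Technical replicates were n = 6 for MDA-MB-231 and n = 5 for MCF-7 and MCF-10A; one-way ANOVA with Tukey's test.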

MCF-10A = experiment: Cytotoxicity against human MCF-10A cells assessed as reduction in cell growth at 1 uM incubated for 48 hrs by BrdU cell proliferation assay; type: toxicity, cell-based; procedure, shortened: as §1
MDA-MB-231 = experiment: Cytotoxicity against human MDA-MB-231 cells assessed as reduction in cell growth at 1 uM incubated for 48 hrs by BrdU cell proliferation assay; type: functional, cell-based; procedure, shortened: as §1
Homo sapiens [1] = organism: Homo sapiens; experiment: Selectivity index, ratio of IC50 for inhibition of CYP2D6 in human liver microsomes to IC50 for inhibition of CYP19A1 in human JEG-3 cells; type: cell-based
Procedure, shortened: (§2)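 The CYP isoform IC50 was measured in human liver microsomes with an isoform-specific probe substrate. […] Tritiated water was charcoal-cleared and counted, then normalised to BCA protein, in triplicate. The index is the ratio of the isoform IC50 to the CYP19A1 IC50.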

Homo sapiens [2] = organism: Homo sapiens; experiment: Selectivity index, ratio of IC50 for inhibition of CYP1A2 in human liver microsomes to IC50 for inhibition of CYP19A1 in human JEG-3 cells; type: cell-based; procedure, shortened: as §2

| SMILES | Activity (MCF7) | Activity (MCF-10A) | Activity (MDA-MB-231) | Ratio IC50 (Homo sapiens [1]) | Ratio IC50 (Homo sapiens [2]) |
| --- | --- | --- | --- | --- | --- |
| COc1ccc2cc(C(O)(c3ccc(Cl)cc3)c3cccnc3)oc2c1 (centres undefined) | inactive | Non-Toxic | inactive |  |  |
| COc1ccc2cc(C(O)(c3cccnc3)c3ccc(Cl)cc3Cl)oc2c1 (centres undefined) | inactive | Non-Toxic | inactive |  |  |
| COc1cccc2c1C(=O)c1c(O)c3c(c(O)c1C2=O)C[C@@](O)(C(=O)CO)C[C@@H]3O[C@H]1C[C@H](N)[C@H](O)[C@H](C)O1 [DOXORUBICIN] | inactive | Not Active | inactive |  |  |
| CCC#CCOc1ccc2cc(C(O)(c3ccc(Br)cc3)c3cccnc3)oc2c1 (centres undefined) | inactive | Not Active | inactive |  |  |
| CCC#CCOc1ccc2cc(C(O)(c3ccc(Cl)cc3)c3cccnc3)oc2c1 (centres undefined) | inactive | Not Active | inactive |  |  |
| CC#CCOc1ccc2cc(C(O)(c3ccc(Cl)cc3)c3cccnc3)oc2c1 (centres undefined) | inactive | Non-Toxic | inactive |  |  |
| COc1ccc2cc(C(O)(c3ccc(Br)cc3)c3cccnc3)oc2c1 (centres undefined) | inactive | Non-Toxic | inactive |  |  |
| COc1ccc2cc(C(O)(c3ccc(F)cc3)c3cccnc3)oc2c1 (centres undefined) | inactive | Non-Toxic | inactive |  |  |
| CC#CCOc1ccc2cc(C(O)(c3ccc(Br)cc3)c3cccnc3)oc2c1 (centres undefined) | inactive | Non-Toxic | inactive | 30100 | 30100 |
